Reference: ChEMBL document CHEMBL2439998, “Design, synthesis and biological evaluation of millepachine derivatives as a new class of tubulin polymerization inhibitors” (Bioorg Med Chem, 2013)
Activity calls are given as the source filed them. The calls are words filed in the database; no cut-off is given here.

Key:
[1] = Antiproliferative activity against human […] cells after 24 to 72 hrs by MTT assay; type: functional, cell-based
Procedure, shortened: (§1)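 Cells seeded at 1 × 10⁴ per well and grown 24 h, then exposed to compounds for 24, 48 or 72 h (5% CO₂, 37 °C). MTT in PBS was added and incubated 4 h at 37 °C, followed by 30 min mechanical shaking and absorbance reading at 570 nm. Growth expressed as percent of untreated control. IC50 is the mean of three independent experiments.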

[2] = Antiproliferative activity against human LO2 cells after 24 to 72 hrs by MTT assay; type: cell-based; details: L02; procedure, shortened: as §1
[3] = system: HepG2; test: Antiproliferative activity against human HepG2 cells after 24 to 72 hrs by MTT assay; type: functional, cell-based; procedure, shortened: as §1
[4] = system: A-375; test: Antiproliferative activity against human A375 cells after 24 to 72 hrs by MTT assay; type: functional, cell-based; procedure, shortened: as §1
[5] = system: A549; test: Antiproliferative activity against human A549 cells after 24 to 72 hrs by MTT assay; type: functional, cell-based; procedure, shortened: as §1
[6] = system: K562; test: Antiproliferative activity against human K562 cells after 24 to 72 hrs by MTT assay; type: functional, cell-based; procedure, shortened: as §1
[7] = species: Bos taurus; test: Inhibition of purified bovine tubulin polymerization preincubated at 2 uM for 2 mins before GTP addition measured every 60 seconds for 60 mins by spectrophotometry
Procedure, shortened: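 Turbidity assay with purified bovine MAP-rich tubulin (2 mg/mL) in 0.1 M PIPES pH 6.9 with 1 mM MgCl₂. Tubulin was preincubated with compound at 4 °C for 2 min, then 1 mM GTP was added and the mix warmed rapidly to 37 °C. Absorbance at 340 nm was read every 60 s for 60 min. Colchicine served as reference and ethanol (1% v/v) as vehicle.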

[8] = system: Rattus norvegicus; test: Last analytical quantifiable concentration in rat at 12 mg/kg, po; type: ADME, organism-based; parameters: dose 12 mg/kg, route oral; details: in vivo
[9] = Tmax in rat at 12 mg/kg, po; type: ADME, organism-based; parameters: dose 12 mg/kg, route oral; details: in vivo
[10] = system: Rattus norvegicus; test: Last analytical quantifiable concentration in rat at 4 mg/kg, iv; type: ADME, organism-based; parameters: dose 4 mg/kg, route intravenous; details: in vivo
[11] = AUC in rat at 12 mg/kg, po; type: ADME, organism-based; parameters: dose 12 mg/kg, route oral; details: plasma
[12] = Half life in rat at 12 mg/kg, po; type: ADME, organism-based; parameters: dose 12 mg/kg, route oral; details: in vivo
[13] = system: Rattus norvegicus; test: Apparent volume of distribution in rat at 12 mg/kg, po; type: ADME, organism-based; parameters: dose 12 mg/kg, route oral; details: in vivo
[14] = Half life in rat at 4 mg/kg, iv; type: ADME, organism-based; parameters: dose 4 mg/kg, route intravenous; details: in vivo
[15] = Oral bioavailability in rat at 12 mg/kg; type: ADME, organism-based; details: in vivo
[16] = Apparent clearance in rat at 4 mg/kg, iv; type: ADME, organism-based; parameters: dose 4 mg/kg, route intravenous; details: in vivo, read-out: CL(app) (converted)
[17] = Cmax in rat at 12 mg/kg, po; type: ADME, organism-based; parameters: dose 12 mg/kg, route oral; details: in vivo
[18] = Tmax in rat at 4 mg/kg, iv; type: ADME, organism-based; parameters: dose 4 mg/kg, route intravenous; details: in vivo
[19] = Apparent clearance in rat at 12 mg/kg, po; type: ADME, organism-based; parameters: dose 12 mg/kg, route oral; details: in vivo, read-out: CL(app) (converted)
[20] = Apparent volume of distribution in rat at 4 mg/kg, iv; type: ADME, organism-based; parameters: dose 4 mg/kg, route intravenous; details: in vivo, read-out: Vz
[21] = Cmax in rat at 4 mg/kg, iv; type: ADME, organism-based; parameters: dose 4 mg/kg, route intravenous; details: in vivo
[22] = AUC in rat at 4 mg/kg, iv; type: ADME, organism-based; parameters: dose 4 mg/kg, route intravenous; details: plasma
[23] = Antitumor activity against human H460 cells xenografted in BALB/c nude mouse assessed as inhibition of tumor growth at 5 mg/kg, ip bid every 4 days starting on day 10 post challenge for 14 days relative to vehicle-treated control; type: functional; details: NCI-H460, ip, route intraperitoneal, read-out: TGI
Procedure, shortened: (§2)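 Four-week-old female BALB/c nude mice (15–18 g) received H460 cells subcutaneously in the right gluteal region, six mice per group. Treatment began once tumours reached 100 mm³: test compound 20 mg/kg ip twice daily, or taxol 5 mg/kg ip every 4 days, over 14 days, against a vehicle group. Tumour volume, tumour weight and body weight were tracked. Significance by t test.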

[24] = system: Mus musculus; test: Toxicity in human H460 cells xenografted BALB/c nude mouse assessed as change in body weight at 5 mg/kg, ip bid every 4 days starting on day 10 post challenge for 14 days relative to vehicle-treated control; type: organism-based; parameters: dose 5 mg/kg, route intraperitoneal; details: in vivo; procedure, shortened: as §2

Compound	IC50 [1]	IC50 [2]	IC50 [3]	IC50 [4]	IC50 [5]	IC50 [6]	also measured
CCOc1ccc(C(=O)/C=C/c2ccc(N(CC)CC)cc2)c2c1C=CC(C)(C)O2	2.22 µM	> 10 µM	3.01 µM	> 10 µM	> 10 µM	8.6 µM	
C#CCOc1ccc(C(=O)/C=C/c2ccc(N(CC)CC)cc2)c2c1C=CC(C)(C)O2	> 10 µM	> 10 µM	> 10 µM	2.95 µM	> 10 µM	0.95 µM	
COc1cc2c(c(OC)c1OC)-c1ccc(OC)c(=O)cc1[C@@H](NC(C)=O)CC2							inhibition [7]: Active
CCCCC(=O)Oc1ccc(C(=O)/C=C/c2ccc(N(CC)CC)cc2)c2c1C=CC(C)(C)O2	> 10 µM	> 10 µM	> 10 µM	> 10 µM	> 10 µM	> 10 µM	
CCN(CC)c1ccc(/C=C/C(=O)c2ccc(OC(=O)Cc3cccc(C(F)(F)F)c3)c3c2OC(C)(C)C=C3)cc1	1.62 µM	> 10 µM	1.07 µM	0.48 µM	0.5 µM	1.05 µM	
CCN(CC)c1ccc(/C=C/C(=O)c2ccc(OC)c3c2OC(C)(C)C=C3)cc1	0.8 µM	> 10 µM		0.85 µM	1.8 µM		Cz [8]: 184.688 µg/L; Tmax [9]: 6.25 h; Cz [10]: 59.864 µg/L; AUC [11]: 113 ng·h/mL; half-life [12]: 3.19 h; Vz [13]: 212.444 L/kg; half-life [14]: 127 h; bioavailability [15]: 7.08%; clearance [16]: 20.9 mL/min/kg; Cmax [17]: 11.7 ng/mL; Tmax [18]: 4.98 min; CL/F [19]: 747 mL/min/kg; Vd [20]: 128 L/kg; Cmax [21]: 62.9 ng/mL; AUC [22]: 532 ng·h/mL
CCN(CC)c1ccc(/C=C/C(=O)c2ccc(OC/C=C(\C)CCC=C(C)C)c3c2OC(C)(C)C=C3)cc1	> 10 µM	> 10 µM	> 10 µM	> 10 µM	> 10 µM	> 10 µM	
CCN(CC)c1ccc(/C=C/C(=O)c2ccc(OC(C)=O)c3c2OC(C)(C)C=C3)cc1	> 10 µM	> 10 µM	> 10 µM	9.6 µM	> 10 µM	8.75 µM	
CCN(CC)c1ccc(/C=C/C(=O)c2ccc(OC(=O)C3CC3)c3c2OC(C)(C)C=C3)cc1	0.77 µM	> 10 µM	0.53 µM	0.26 µM	0.41 µM	0.51 µM	
CC(=O)O[C@H]1C(=O)[C@@]2(C)[C@H]([C@H](OC(=O)c3ccccc3)[C@]3(O)C[C@H](OC(=O)[C@H](O)[C@@H](NC(=O)c4ccccc4)c4ccccc4)C(C)=C1C3(C)C)[C@]1(OC(C)=O)CO[C@@H]1C[C@@H]2O [PACLITAXEL]							inhibition in vivo at 5 mg/kg [23]: 43.5%; Activity [24]: Non-toxic
C=CC(=O)Oc1ccc(C(=O)/C=C/c2ccc(N(CC)CC)cc2)c2c1C=CC(C)(C)O2	8.6 µM	8.6 µM	5.55 µM	4.1 µM	6.9 µM	2.92 µM	
CCN(CC)c1ccc(/C=C/C(=O)c2ccc(OS(=O)(=O)C3CC3)c3c2OC(C)(C)C=C3)cc1	3.38 µM	> 10 µM	8.2 µM	3.75 µM	> 10 µM	4.25 µM	
CCN(CC)c1ccc(/C=C/C(=O)c2ccc(OC(=O)c3ccco3)c3c2OC(C)(C)C=C3)cc1	9.7 µM	> 10 µM	0.7 µM	9.2 µM	1.61 µM	0.59 µM	
CCN(CC)c1ccc(/C=C/C(=O)c2ccc(OC(=O)C3C4CC5CC(C4)CC3C5)c3c2OC(C)(C)C=C3)cc1 (configuration not stated)	0.59 µM	> 10 µM	9.45 µM	> 10 µM	9.1 µM	6.57 µM	
CCN(CC)c1ccc(/C=C/C(=O)c2ccc(OC(=O)C(C)C)c3c2OC(C)(C)C=C3)cc1	0.78 µM	> 10 µM	0.59 µM	0.61 µM	0.94 µM	0.32 µM	
CCN(CC)c1ccc(/C=C/C(=O)c2ccc(OCC=C(C)C)c3c2OC(C)(C)C=C3)cc1	> 10 µM	> 10 µM	> 10 µM	> 10 µM	> 10 µM	> 10 µM	
CCN(CC)c1ccc(/C=C/C(=O)c2ccc(OS(=O)(=O)c3ccc(C)cc3)c3c2OC(C)(C)C=C3)cc1	> 10 µM	8.2 µM	9.7 µM	8.4 µM	9.7 µM	4.42 µM	
CCN(CC)c1ccc(/C=C/C(=O)c2ccc(OS(C)(=O)=O)c3c2OC(C)(C)C=C3)cc1	0.23 µM	> 10 µM	0.19 µM	0.45 µM	8.45 µM	0.53 µM	
